# Measured values taken from ChEMBL document CHEMBL1641462, “Synthesis and in vivo evaluation of ¹⁸F-fluoroethyl GF120918 and XR9576 as positron emission tomography probes for assessing the function of drug efflux transporters” (Bioorg Med Chem, 2011).
# What was measured:
# Spleen [1] = experiment: Biodistribution in FVB mouse spleen assessed per gram of tissue at 1 to 4.8 MBq, iv after 15 mins; format: ADME, organism-based; conditions: in vivo, 0.25 h
# Method in brief: (§1)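 Male FVB mice (8–10 weeks, 25–29 g) given tracer 1.0–4.8 MBq/7.1–34 pmol iv; killed by cervical dislocation at set times (n = 4 per group). Blood by heart puncture; tissues dissected, weighed and gamma counted. Radioactivity decay-corrected to injection time, expressed as %ID/g, mean ± SD.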
# Liver [2] = experiment: Biodistribution in FVB mouse liver assessed per gram of tissue at 1 to 4.8 MBq, iv after 30 mins; format: ADME, organism-based; conditions: in vivo, 0.5 h
# Method in brief: (§2)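 Male FVB mice (8–10 weeks, 25–29 g) received tracer iv (1.0–4.8 MBq, 7.1–34 pmol). Killed by cervical dislocation at 5, 15, 30, 60 or 90 min. Blood taken by heart puncture; tissues dissected, weighed and gamma-counted. Activity decay-corrected to injection time and given as %ID/g; mean ± SD, n = 4 per time point.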
# [3] = Biodistribution in FVB mouse small intestine assessed per gram of tissue at 1 to 4.8 MBq, iv after 30 mins; format: ADME, organism-based; conditions: in vivo, 0.5 h; method in brief: as §1
# Brain [4] = experiment: AUC (0 to 60 mins) in P-gp/BCRP knockout mouse brain at 2.8 to 5.6 MBq, iv; format: ADME, organism-based; conditions: in vivo
# Method in brief: (§3)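 Small-animal PET in male wild-type and knockout mice under isoflurane (1.0–1.5%), prone on the scanner bed. Tracer (2.8–5.6 MBq, 20–40 pmol) given iv, with or without co-injected GF120918 at 5 mg/kg. Dynamic 60-min list-mode scan. Decay-corrected SUV read from ROIs on brain, and on the ventricular cavity for blood. AUC taken over 0–60 min in SUV·min; n = 4 per group.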
# [5] = Biodistribution in FVB mouse small intestine assessed per gram of tissue at 1 to 4.8 MBq, iv after 60 mins; format: ADME, organism-based; conditions: in vivo, 1 h; method in brief: as §1
# [6] = Biodistribution in FVB mouse small intestine assessed per gram of tissue at 1 to 4.8 MBq, iv after 90 mins; format: ADME, organism-based; conditions: in vivo, 1.5 h; method in brief: as §1
# Kidney [7] = experiment: Biodistribution in FVB mouse kidney assessed per gram of tissue at 1 to 4.8 MBq, iv after 30 mins; format: ADME, organism-based; conditions: in vivo, 0.5 h; method in brief: as §2
# Liver [8] = experiment: Biodistribution in FVB mouse liver assessed per gram of tissue at 1 to 4.8 MBq, iv after 5 mins; format: ADME, organism-based; conditions: in vivo; method in brief: as §2
# Kidney [9] = experiment: Biodistribution in FVB mouse kidney assessed per gram of tissue at 1 to 4.8 MBq, iv after 60 mins; format: ADME, organism-based; conditions: in vivo, 1 h; method in brief: as §2
# Muscle tissue [10] = experiment: Biodistribution in FVB mouse muscle assessed per gram of tissue at 1 to 4.8 MBq, iv after 90 mins; format: ADME, organism-based; conditions: in vivo, 1.5 h; method in brief: as §2
# Lung [11] = experiment: Biodistribution in FVB mouse lung assessed per gram of tissue at 1 to 4.8 MBq, iv after 5 mins; format: ADME, organism-based; conditions: in vivo; method in brief: as §2
# [12] = Fold increase in testis-to-blood ratio of drug level in FVB mouse at 1 to 4.8 MBq, iv co-administered with 5 mg/kg, iv of GF120918; conditions: testis and blood, with GF120918, 5 mg/kg iv
# Brain [13] = experiment: Biodistribution in P-gp/BCRP knockout mouse brain at 3.3 to 4.9 MBq, iv after up to 60 mins; format: ADME, organism-based; conditions: in vivo, 1 h
# Kidney [14] = experiment: Biodistribution in FVB mouse kidney assessed per gram of tissue at 1 to 4.8 MBq, iv after 15 mins; format: ADME, organism-based; conditions: in vivo, 0.25 h; method in brief: as §2
# Pancreas [15] = experiment: Biodistribution in FVB mouse pancreas assessed per gram of tissue at 1 to 4.8 MBq, iv after 90 mins; format: ADME, organism-based; conditions: in vivo, 1.5 h; method in brief: as §1
# Pancreas [16] = experiment: Biodistribution in FVB mouse pancreas assessed per gram of tissue at 1 to 4.8 MBq, iv after 5 mins; format: ADME, organism-based; conditions: in vivo; method in brief: as §1
# Heart [17] = experiment: Biodistribution in FVB mouse heart assessed per gram of tissue at 1 to 4.8 MBq, iv after 60 mins; format: ADME, organism-based; conditions: in vivo, 1 h; method in brief: as §2
# [18] = Biodistribution in FVB mouse small intestine assessed per gram of tissue at 1 to 4.8 MBq, iv after 15 mins; format: ADME, organism-based; conditions: in vivo, 0.25 h; method in brief: as §1
# Brain [19] = experiment: Ratio of AUC (0 to 60 mins) in wild type mouse brain to AUC (0 to 60 mins) in wild type mouse brain at 2.8 to 5.6 MBq, iv co-administered with GF120918; format: ADME, organism-based; conditions: in vivo
# Brain [20] = experiment: Biodistribution in BCRP knockout mouse brain at 3.3 to 4.9 MBq, iv after up to 60 mins; format: ADME, organism-based; conditions: in vivo, 1 h
# Lung [21] = experiment: Biodistribution in FVB mouse lung assessed per gram of tissue at 1 to 4.8 MBq, iv after 90 mins; format: ADME, organism-based; conditions: in vivo, 1.5 h; method in brief: as §2
# Heart [22] = experiment: Biodistribution in FVB mouse heart assessed per gram of tissue at 1 to 4.8 MBq, iv after 15 mins; format: ADME, organism-based; conditions: in vivo, 0.25 h; method in brief: as §2
# Bone [23] = experiment: Biodistribution in FVB mouse bone assessed per gram of tissue at 1 to 4.8 MBq, iv after 5 mins; format: ADME, organism-based, Bone element; conditions: in vivo; method in brief: as §2
# Brain [24] = experiment: AUC (0 to 60 mins) in wild type mouse brain at 2.8 to 5.6 MBq, iv; format: ADME, organism-based; conditions: in vivo; method in brief: as §3
# Pancreas [25] = experiment: Biodistribution in FVB mouse pancreas assessed per gram of tissue at 1 to 4.8 MBq, iv after 60 mins; format: ADME, organism-based; conditions: in vivo, 1 h; method in brief: as §1
# Spleen [26] = experiment: Biodistribution in FVB mouse spleen assessed per gram of tissue at 1 to 4.8 MBq, iv after 90 mins; format: ADME, organism-based; conditions: in vivo, 1.5 h; method in brief: as §1
# Liver [27] = experiment: Biodistribution in FVB mouse liver assessed per gram of tissue at 1 to 4.8 MBq, iv after 15 mins; format: ADME, organism-based; conditions: in vivo, 0.25 h; method in brief: as §2
# Bone [28] = experiment: Biodistribution in FVB mouse bone assessed per gram of tissue at 1 to 4.8 MBq, iv after 90 mins; format: ADME, organism-based, Bone element; conditions: in vivo, 1.5 h; method in brief: as §2
# Lung [29] = experiment: Biodistribution in FVB mouse lung assessed per gram of tissue at 1 to 4.8 MBq, iv after 15 mins; format: ADME, organism-based; conditions: in vivo, 0.25 h; method in brief: as §2
# Blood [30] = experiment: Biodistribution in FVB mouse blood assessed per gram of tissue at 1 to 4.8 MBq, iv after 60 mins; format: ADME, organism-based; conditions: in vivo, 1 h; method in brief: as §2
# Muscle tissue [31] = experiment: Biodistribution in FVB mouse muscle assessed per gram of tissue at 1 to 4.8 MBq, iv after 5 mins; format: ADME, organism-based; conditions: in vivo; method in brief: as §2
# Plasma = experiment: Metabolic stability in FVB mouse plasma assessed as recovery of radioactivity at 1 to 4.8 MBq, iv by HPLC analysis; format: ADME, organism-based; conditions: in vivo
# Method in brief: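 Brain homogenate or plasma from tracer plus GF120918 (5 mg/kg) co-injected FVB mice deproteinized with equal volume ice-cold acetonitrile; radioactivity in supernatant, precipitate and HPLC waste gamma counted to give recovery, mean ± SD (n = 7).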
# Brain [32] = experiment: AUC (0 to 60 mins) in wild type mouse brain at 2.8 to 5.6 MBq, iv co-administered with GF120918; format: ADME, organism-based; conditions: in vivo; method in brief: as §3
# [33] = Biodistribution in FVB mouse small intestine assessed per gram of tissue at 1 to 4.8 MBq, iv after 5 mins; format: ADME, organism-based; conditions: in vivo; method in brief: as §1
# Blood [34] = experiment: AUC (0 to 60 mins) in wild type mouse blood at 2.8 to 5.6 MBq, iv; format: ADME, tissue-based; method in brief: as §3
# Blood [35] = experiment: Biodistribution in FVB mouse blood assessed per gram of tissue at 1 to 4.8 MBq, iv after 90 mins; format: ADME, organism-based; conditions: in vivo, 1.5 h; method in brief: as §2
# Liver [36] = experiment: Biodistribution in FVB mouse liver assessed per gram of tissue at 1 to 4.8 MBq, iv after 90 mins; format: ADME, organism-based; conditions: in vivo, 1.5 h; method in brief: as §2
# Brain [37] = experiment: Biodistribution in FVB mouse brain assessed per gram of tissue at 1 to 4.8 MBq, iv after 90 mins; format: ADME, organism-based; conditions: in vivo, 1.5 h; method in brief: as §2
Compound,Drug uptake (Spleen [1]) [% ID/g],Drug uptake (Liver [2]) [% ID/g],Drug uptake [3] [% ID/g],AUC (Brain [4]) [SUV·min],Drug uptake [5] [% ID/g],Drug uptake [6] [% ID/g],Drug uptake (Kidney [7]) [% ID/g],Drug uptake (Liver [8]) [% ID/g],Drug uptake (Kidney [9]) [% ID/g],Drug uptake (Muscle tissue [10]) [% ID/g],Drug uptake (Lung [11]) [% ID/g],Fold increase [12],Activity (Brain [13]),Drug uptake (Kidney [14]) [% ID/g],Drug uptake (Pancreas [15]) [% ID/g],Drug uptake (Pancreas [16]) [% ID/g],Drug uptake (Heart [17]) [% ID/g],Drug uptake [18] [% ID/g],Ratio AUC (Brain [19]),Activity (Brain [20]),further results
COc1cc(NC(=O)c2cnc3ccccc3c2)c(C(=O)Nc2ccc(CCN3CCc4cc(OC)c(OCC[18F])cc4C3)cc2)cc1OC,6.73,23.23,14.09,32.9,22.42,24.45,11.34,29.33,11.29,0.68,22.5,5,Active,16.09,13.56,6.05,2.09,9.42,7.1,Active,Drug uptake (Lung [21]): 15.76 % ID/g; Drug uptake (Heart [22]): 3.49 % ID/g; Drug uptake (Bone [23]): 2.17 % ID/g; SUV (Brain [24]): 4; Drug uptake (Pancreas [25]): 12.45 % ID/g; Drug uptake (Spleen [26]): 7.42 % ID/g; Drug uptake (Liver [27]): 31.06 % ID/g; Drug uptake (Bone [28]): 1.45 % ID/g; Drug uptake (Lung [29]): 20.55 % ID/g; Drug uptake (Blood [30]): 0.61 % ID/g; Drug uptake (Muscle tissue [31]): 2.23 % ID/g; Stability (Plasma): 95.3%; AUC (Brain [32]): 28.1 SUV·min; Drug uptake [33]: 5.67 % ID/g; AUC (Blood [34]): 33.2 SUV·min; Drug uptake (Blood [35]): 0.57 % ID/g; Drug uptake (Liver [36]): 22.18 % ID/g; Drug uptake (Brain [37]): 0.1 % ID/g
COc1cc2c(cc1OC)CN(CCc1ccc(NC(=O)c3cccc4c(=O)c5cccc(OCC[18F])c5[nH]c34)cc1)CC2,5.34,5.35,7.6,39.8,12.48,17.15,19.45,4.88,23.44,0.38,19.6,7,Active,24.17,15.21,6.12,1.19,7.09,6.9,Active,Drug uptake (Lung [21]): 4.09 % ID/g; Drug uptake (Heart [22]): 2.43 % ID/g; Drug uptake (Bone [23]): 1.99 % ID/g; SUV (Brain [24]): 4.4; Drug uptake (Pancreas [25]): 15.14 % ID/g; Drug uptake (Spleen [26]): 4.71 % ID/g; Drug uptake (Liver [27]): 5.99 % ID/g; Drug uptake (Bone [28]): 1.3 % ID/g; Drug uptake (Lung [29]): 13.32 % ID/g; Drug uptake (Blood [30]): 0.4 % ID/g; Drug uptake (Muscle tissue [31]): 1.75 % ID/g; Stability (Plasma): 94.1%; AUC (Brain [32]): 30.2 SUV·min; Drug uptake [33]: 4.51 % ID/g; AUC (Blood [34]): 25.6 SUV·min; Drug uptake (Blood [35]): 0.36 % ID/g; Drug uptake (Liver [36]): 14.82 % ID/g; Drug uptake (Brain [37]): 0.13 % ID/g
